Test system: MS2 coat protein
Assay: apparent Kd, MS2 coat protein; higher = weaker binding; RNA-MaP array; FMN 200 µM where present
Summary of the method: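 Stalled E. coli RNA polymerase produced the designs on Illumina sequencing-chip clusters. SNAP-549-labelled MS2 coat protein was added from 0.7 or 1.5 nM, doubling to 3 µM, without and then with constant ligand, in 100 mM Tris-HCl pH 7.5, 80 mM KCl, 4 mM MgCl2, BSA, DTT, yeast tRNA and Tween-20. The apparent Kd is the median of filtered per-cluster fits of green signal normalised to red-channel RNA signal and control-cluster median Fmax.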

[1] = designed as: OFF switch for flavin mononucleotide, no ligand
[2] = ligand present: flavin mononucleotide, designed as: OFF switch for flavin mononucleotide
[3] = designed as: ON switch for flavin mononucleotide, no ligand
[4] = ligand present: flavin mononucleotide, designed as: ON switch for flavin mononucleotide

Row | Sequence | apparent Kd [1] | apparent Kd [2] | apparent Kd [3] | apparent Kd [4]
1 | GCUGACGAUGUAGGAUAUCAGUAUAAUAAAUACUGAGAAGGACAUGAGGAUCACCCAUGUAAAAUCCCGUCAGCGAGGAAACUC | 17.1 nM | 23.8 nM | – | –
2 | GUUGGCUGAGGAUAUGCUUGCGUGCUUUUGUGUCGCGGGUGACAUGAGGAUCACCCAUGUAGAAGGUGGUCGGC | 818 nM | 673 nM | – | –
3 | AUUCCCGGUGUUAGGAUAUCCAACGCCCACGCGAUGGAGAAGGGACAUGAGGAUCACCCAUGUAGAGCUGCAUC | 14.3 nM | 14.5 nM | – | –
4 | UUAAUUCGAAACAUGAGGAUCACCCAUGUGUUGUGGUUAAUAUAGGAUAUGUGGAUACUUUUUUGACAGAAGGAUGAUGGUACU | – | – | 13.3 nM | 11.6 nM
5 | AUCAGCUCGUCAGGAUAUACGUCAUUGCGUCAGCAGUGUGGUAAGAUCACAUGAGGAUCACCCAUGUAGAAGGGACGAGCUGAU | 13.9 nM | 286 nM | – | –
6 | UGGUCAUGAUCAGGAUAUUAACAUGGGCUACAUUAAGAAGGGAUAGUGAGAUACGAACUGAACGACAUGAGGAUCACCCAUGUA | – | – | 44.8 nM | 34.3 nM
7 | UUUUUGUCAGGAUAUGCGUAGUAGAACAAUAGUACUACUACGUAGAAGGGACAUGAGGAUCACCCAUGUUCCUC | 14.4 nM | 20.5 nM | – | –
8 | CAGGUAGACUGAGGAUAUACAAUAAACAGCUAGUCUAUCUAGCUGUCCACAUGAGGAUCACCCAUGUAGAAGGCAGUCUGCCUG | 18.9 nM | 42 nM | – | –
9 | UUACCUCAUGAGAAGGACAUGAGGAUCACCCAUGUAGGAUAUCGUGGGAGACUGGUAUUGAAUCUUCGGAUUCAAUACCAGUCU | – | – | 375 nM | 29.7 nM
10 | ACUUACUGAGGAUAUACAUAGAUUUACAUGAGGAUCACCCAUGUUCCUCUAUGUAUAUAUGUAGAAGGCAGAAGGU | 24.6 nM | 77.8 nM | – | –
11 | CCGGAAAUGGAGGAUAUAGGAGUCGAUAGACACCUAGAAGGUCAGACAUGAGGAUCACCCAUGUGUCCUACCGG | 17.2 nM | 21.8 nM | – | –
12 | CUGUUGUGGUGCUGCUUGGCUUGGAGAGAAGGGUGAUUCACAUGAGGAUCACCCAUGUAGGACUUACAGGAUAUUUCCGGGUCU | – | – | 17.8 nM | 18.8 nM
13 | CAUACAGUAGUCAGGAUAUUGGAAGAGACACGGAACGAGAAGGGACAUGAGGAUCACCCAUGUAUACUGUAAAG | 26.8 nM | 22.6 nM | – | –
14 | GUCAGCUAGUGAGGAUAUACAACACUGCUUCGGCAGUGUAUUAAGAUCACAUGAGGAUCACCCAUGUAGAAGGCACGAGCUGAU | 13.8 nM | 273 nM | – | –
15 | GGAGACCUCACAGGAUAUGCUGGACUUUGUCCAGCAGAAGGGUGAAACAUGAGGAUCACCCAUGUUGGUCUCCAAAUAUUUAAU | – | – | 660 nM | 54.1 nM
16 | CUUCAGUCAGGAUAUGUUAAUCUCGCCACUCGGCGAACCGGACAGAAGGGACAUGAGGAUCACCCAUGUUAAAA | 34.7 nM | 19.7 nM | – | –
17 | GGAAAACAUGAGGAUCACCCAUGUGAGGAUAUCGAUGUCCAACCCAAAGUGCGGGACUCGAGAAGGCACUUGGA | 45.7 nM | 31.5 nM | – | –
18 | GACAUACAUGAGGAUCACCCAUGUUCAGGCGAACAAGGAUAUGUGUGGAAACCAUACUAUACAGAAGGUGUCUGUC | – | – | 63.1 nM | 38.8 nM
19 | GGAUGAGAAACUCAUCCAUAACGAACAUGAGGAUCACCCAUGUAGGAUAUGCUACUCAAAGAGUAGCAGAAGGACAUGUGUCUU | 29.6 nM | 144 nM | – | –
20 | UUUUCUUUUGUGAGGAUAUACUUGUUUUUUUUUUUGUAGAAGGCACAUGAGGAUCACCCAUGUUUUCUUUUCUG | 17.1 nM | 19.4 nM | – | –
21 | CCACAUGAGGAUCACCCAUGUAGGAUAAAUCACGGCUUGGCACAGGAUAUACGGAGCGACGGAUCGUAGAAGGGUGCACUCGGC | – | – | 8.37 nM | 6.07 nM
22 | AAGGUCAAGAUAGGAUAUGUUUCAUGAUAGAUAACAGAAGGAUCUAGAACAUGAGGAUCACCCAUGUGGCACAUAGAGUGGUGA | – | – | 429 nM | 441 nM
23 | UUAAAUCGAAACAUGAGGAUCACCCAUGUGUUGUGGUUAAUAUAGGAUAUGUGUAUACUUUUAUGACAGAAGGAUGAUGAUACU | – | – | 16.2 nM | 13.2 nM
24 | AAUCCACAUGAGGAUCACCCAUGUCAGGAUAUCGCGCGCGCGUUUUCGGUCUUUCGCGCGAGAAGGGACGACUG | 16.1 nM | 18.8 nM | – | –

Row | Sequence | apparent Kd [1] | apparent Kd [2] | apparent Kd [3] | apparent Kd [4]
25 | UUGGACGUCGUAGGAUAUGUAGGAUAUUCCUACAUGAGGAUCACCCAUGUUGACAUGGAAGAAGGACAGAUGGACGAUGUCCAU | – | – | 298 nM | 6.98 nM
26 | UAUACAAACGAAGGAUAUGGAUACAUGAGGAUCACCCAUGUAUGUAUGAUGAUCUAGAAAAUGGGCCAGAAGGUCGUGAUUAUU | 22.6 nM | 62.7 nM | – | –
27 | AGUUUGUUUGAGAAGGUGAAGUGGAAACAUGAGGAUCACCCAUGUAUUAGGAAGCCUGGUUUUGUCAAGGAUAUCGGGUAAACA | – | – | – | 13.9 nM
28 | CAUUAACAUGAGGAUCACCCAUGUGAGGAUAUGAUAUUACUAGGACGGCUGUAAUCAAUCAGAAGGCACAUCUU | 20.4 nM | 44.5 nM | – | –
29 | AAAGGACGAGGAUAUACAUGAGGAUCACCCAUGUAAAAAGCAUAAUAAAAUAACUUAUGUAGAAGGCGUCCAAA | 21.9 nM | 108 nM | – | –
30 | CUUCGUAUAGAGGAUAUAGGAUACCUCGGUGUCCUAGAAGGCUGUACAUGAGGAUCACCCAUGUACUUCAGAUC | 11.6 nM | 16 nM | – | –
31 | AACAGUACAGGAUAUACAUGAGGAUCACCCAUGUGAGAAUUAAGUGGCGUACCACAAAGUAGAAGGGUACUGGA | 36.9 nM | 133 nM | – | –
32 | CUUUAGUGAGGAUAUCAGUAGUAAUACAAUAGUAUUACUGCUGAGAAGGCACAUGAGGAUCACCCAUGUUCCUC | 38.1 nM | 169 nM | – | –
33 | CAGCCCUGAGGAUAUCCCUACUUGUACAUGAGGAUCACCCAUGUUCUCCUCUGGGCUUCGGGAGAAGGCAGGUCUC | 14.6 nM | 16.8 nM | – | –
34 | CCCACGAAAGUCGAACGAUGUAGGAGAAGGACAAUAACAUGACAUGAGGAUCACCCAUGUGCCAUGUAGGAUAUCCUACAUGGG | 7.86 nM | 7.78 nM | – | –
35 | CCUCGACAUGAGGAUCACCCAUGUCAGGAUAUUGUGUUUUGGGUUUUUUACCUUUAGGCAAGAAGGGAUGUGUG | 16.4 nM | 24.1 nM | – | –
36 | AGCAUGUAAGGAUAUGCAACACAGCUUUCAAUCGCUGUGCCGCAGAAGGUACAUGAGGAUCACCCAUGUGCUCC | 85.5 nM | 91.2 nM | – | –
37 | CGUUUUUAUGUAGGAUAUGCUUGUGGUAAGAUAGCAGAAGGACAUGAGGAUCACCCAUGUUAAUGAUAGAGAUUUUAUGUGGCG | 37.8 nM | 61.4 nM | – | –
38 | UUGUUGUAUGUAGGAUAUGCAUAUUAUUAUUGUGCAGAAGGACAUGAGGAUCACCCAUGUAUAUUAUUAUUAUAUGUUAUAUAU | 30.6 nM | 37.4 nM | – | –
39 | GGCGCAGCGGAGAAGGACGUGGCUCGCCACCACGUAGGAUAUCCCUGUGUACCGAAUUGUUACAUGAGGAUCACCCAUGUGGAC | – | – | 6.16 nM | 6.28 nM
40 | AACAUUCUAUCUCAGGAUAUCAUGUCAAAGACAUGAGGAUCACCCAUGUACCAGGAAACUGGUUAUGAGAAGGGAGAUAGAAUGA | – | – | 1220 nM | 227 nM
41 | CAAAGGACAGGAUAUGCGAGGGAGCCCGUGCAGGUCGCCCAACAUGAGGAUCACCCAUGUAGAAGGGUCAAAAC | 32.8 nM | 25.8 nM | – | –
42 | UCUAGACAUGAGGAUCACCCAUGUCGAUAUGGCGCAGGAUAUCGGUACUCAUAGAGUACGCGAGAAGGGUGACUUC | – | – | 343 nM | 48.4 nM
43 | GUGACGAAUGUAGGAUAUGCUGAGGAAUACUCAGCAGAAGGACAUGAGGAUCACCCAUGUCAUCCUUAUAAUGAAUAACGUCAC | 13.8 nM | 18.3 nM | – | –
44 | UAAUAUUUAUGAUAUUAUUACAUUAGAAGGCUAGACAUGUGGAUACAUGAGGAUCACCCAUGUAUAGAGGAUAUAGACAUAUAU | 31.8 nM | 53.6 nM | – | –
45 | AGAUAACACCAGAAGGACAUGAGGAUCACCCAUGUAGGAUAUGGGCAUCACUCGAGAAAGAUACGACCAAAAGGACACGCGAUC | – | – | 85 nM | 10.3 nM
46 | AGGUGUCCUGAGAGAUUUCUCCACAUGAGGAUCACCCAUGUAGAGGAUAUCGACGCUGUGCGGUUCGAGAAGGCUACACUAAUU | 6.85 nM | 42.4 nM | – | –
47 | AAGAAGUCAGGAUAUCCAUGGCGGCACUUGCGUGGUGGCGUGGAGAAGGGACAUGAGGAUCACCCAUGUAAAGG | 149 nM | 173 nM | – | –
48 | CGCCUGCGUAGAAUUAGCAGCUGACAGGAUAUGACAUGAGGAUCACCCAUGUGAAAUAAGAAGAGUCAGAAGGGUCACGACGCG | 10.8 nM | 8.77 nM | – | –

From the EternaBench riboswitch data
